For one compound, inhibition and Activity results are on record in ChEMBL document CHEMBL3861971, “Cinnamoyloxy-mammeisin Isolated from Geopropolis Attenuates Inflammatory Process by Inhibiting Cytokine Production: Involvement of MAPK, AP-1, and NF-κB” (J Nat Prod, 2016).

Active and inactive are the calls of the source. No cut-off for these calls is given here.

The subject of data set [1] is RAW264.7. As to the kind of experiment: Inhibition of JNK phosphorylation in peptidoglycan-stimulated mouse RAW264.7 cells at 6 uM pretreated for 30 mins followed by peptidoglycan stimulation for 15 mins by Western blot method. Format: cell-based. The gist of the method: (§1)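 RAW 264.7 cells (2×10^6/well) pretreated with 6 µM 30 min before PG 5 µg/mL. Lysed with RIPA plus protease/phosphatase inhibitors after 15 min of stimulation. Phospho-ERK1/2, SAPK/JNK and p38 detected by Western blot with chemiluminescence. n = 3 or 4.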

Data set [2] concerns Mus musculus. As to the kind of experiment: Antiinflammatory activity in specific pathogen-free C57BL/6 mouse assessed as reduction in carrageenan-induced CXCL2/MIP-2 release in peritoneal cavity at 300 ug/kg administered subcutaneously for 30 mins prior to carrageenan challenge measured after 3 hrs by ELISA. Format: functional. The gist of the method:
(§2)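 Mice (male C57BL/6 SPF) dosed sc in 1% DMSO/PBS 30 min ahead of ip carrageenan 500 µg/cavity. Peritoneal cavity sampled at 1.5 h for TNF-α and at 3 h for CXCL2/MIP-2. Levels measured by ELISA, expressed as pg/mL or pg/mg tissue.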

In data set [3] the test system is RAW264.7. As to the kind of experiment: Antiinflammatory activity in mouse RAW264.7 cells assessed as inhibition of peptidoglycan-stimulated CXCL2/MIP-2 release at 0.6 to 6 uM pretreated 30 mins prior to peptidoglycan challenge measured after 4 hrs by ELISA. Type of data set: functional, cell-based. A digest of the protocol: (§3)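 RAW 264.7 cells grown in RPMI/10% FBS, plated at 2×10^5/well overnight. Pretreated with 0.6, 2 or 6 µM 30 min before PG 5 µg/mL or LPS 10 ng/mL. Supernatant collected at 4 h for TNF-α and CXCL2/MIP-2 ELISA. Mean ± SEM, n = 3–5.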

Data set [4] concerns RAW264.7. As to the kind of experiment: Antiinflammatory activity in mouse RAW264.7 cells assessed as inhibition of peptidoglycan-stimulated TNFalpha production at 0.6 to 6 uM pretreated 30 mins prior to peptidoglycan challenge measured after 4 hrs by ELISA. Format: functional, cell-based. The gist of the method: as §3
Data set [5] concerns Mus musculus. As to the kind of experiment: Antiinflammatory activity in specific pathogen-free C57BL/6 mouse assessed as inhibition of mBSA-induced neutrophil migration into joint cavity at 100 ug/kg, administered post 21 days of immunization subcutaneously for 30 mins prior to mBSA challenge measured after 6 hrs by cell counting method. Format: functional. The gist of the method:
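C57BL/6 SPF males immunized sc with mBSA 500 µg in Complete Freund's adjuvant/PBS emulsion, boosted days 7 and 14 with Incomplete Freund's adjuvant plus mBSA. Compound given sc 30 min before ia mBSA 30 µg/joint on day 21. At 6 h joint cavity washed with PBS/EDTA, then total and differential leukocyte counts.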

For data set [6], the system named is RAW264.7. As to the kind of experiment: Antiinflammatory activity in mouse RAW264.7 cells assessed as inhibition of LPS-stimulated TNFalpha production at 0.6 to 6 uM pretreated 30 mins prior to LPS challenge measured after 4 hrs by ELISA. Format: functional, cell-based. The gist of the method:
as §3

Data set [7] addresses Transcription factor Jun (Mus musculus) (UniProt P05627). As to the kind of experiment: Inhibition of c-jun phosphorylation in peptidoglycan-stimulated mouse RAW264.7 cells at 6 uM pretreated for 30 mins followed by peptidoglycan stimulation for 30 mins by immunofluorescence method.
Data set [8] is filed under the species Mus musculus. As to the kind of experiment: Cytotoxicity against mouse RAW264.7 cells assessed as induction of apoptosis at 6 uM measured after 4 hrs by Annexin V-FTIC/propidium iodide staining-based flow cytometric analysis. To be noted: raw264.7, 4 h. Format: toxicity, cell-based. The gist of the method: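 RAW 264.7 cells (2×10^6/well, overnight) exposed to 6 µM for 4 h, then washed into annexin buffer. Stained with annexin V-FITC (1:50, 4 °C, 20 min) and then PI (1:100). Analysed by flow cytometry, about 10 000 gated events. Three to four separate experiments.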

Data set [9] concerns RAW264.7. As to the kind of experiment: Antiinflammatory activity in mouse RAW264.7 cells assessed as inhibition of LPS-stimulated CXCL2/MIP-2 release at 0.6 to 6 uM pretreated 30 mins prior to LPS challenge measured after 4 hrs by ELISA. Format: functional, cell-based. A digest of the protocol:
as §3

For data set [10], the system named is Mus musculus. As to the kind of experiment: Antiinflammatory activity in specific pathogen-free C57BL/6 mouse assessed as inhibition of carrageenan-induced leukocyte adhesion in mesenteric venules at 300 ug/kg administered subcutaneously for 30 mins prior to carrageenan challenge measured after 4 hrs by intravital microscopy. Format: functional.
Data set [11] relates to Mus musculus. As to the kind of experiment: Anti-inflammatory activity in specific pathogen-free C57BL/6 mouse assessed as inhibition of carrageenan-induced leukocyte rolling into mesenteric venules at 300 ug/kg administered subcutaneously for 30 mins prior to carrageenan challenge measured after 2 hrs for 10 mins by intravital microscopic analysis. Format: functional.
Data set [12] addresses Mitogen-activated protein kinase 1 and 3 (ERK2 and ERK1) (Mus musculus) (UniProt P63085+Q63844). As to the kind of experiment: Inhibition of ERK1/2 phosphorylation in peptidoglycan-stimulated mouse RAW264.7 cells at 6 uM pretreated for 30 mins followed by peptidoglycan stimulation for 15 mins by Western blot method. Type of data set: cell-based. The gist of the method:
as §1

Data set [13] has as its system Mus musculus. As to the kind of experiment: Antiinflammatory activity in specific pathogen-free C57BL/6 mouse assessed as reduction in mBSA-induced myeloperoxidase activity in joint cavity at 100 ug/kg administered post 21 days of immunization subcutaneously for 30 mins prior to mBSA challenge measured after 6 hrs by bioluminescence assay. Type of data set: functional. A digest of the protocol: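 mBSA-immunized C57BL/6 mice pretreated sc 30 min before ia mBSA 30 µg/joint. At 6 h, under anesthesia, mice given ip bioluminescent myeloperoxidase probe 100 mg/kg. Joints imaged on IVIS Spectrum, read out as radiance (p/sec/cm²/sr).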

The species named for data set [14] is Mus musculus. As to the kind of experiment: Cytotoxicity against mouse RAW264.7 cells at 6 uM measured after 4 hrs by MTT assay. Type of data set: toxicity, cell-based. The conditions noted are these: raw264.7, 4 h. A digest of the protocol: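 RAW 264.7 cells (2×10^5/well, overnight) exposed to 6 µM for 4 h. MTT 1 mg/mL in RPMI added for 2 h. Formazan taken up in absolute ethanol and absorbance read at 540 nm.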

The target in data set [15] is MAP kinase p38 (Mus musculus) (UniProt P47811+O08911+Q9WUI1+Q9Z1B7). As to the kind of experiment: Inhibition of MAPK p38 phosphorylation in peptidoglycan-stimulated mouse RAW264.7 cells at 6 uM pretreated for 30 mins followed by peptidoglycan stimulation for 15 mins by Western blot method. Type of data set: cell-based. The gist of the method:
as §1

Data set [16] concerns Mus musculus. As to the kind of experiment: Antiinflammatory activity in specific pathogen-free C57BL/6 mouse assessed as inhibition of carrageenan-induced neutrophil migration into peritoneal cavity at 300 ug/kg, administered subcutaneously for 30 mins prior to carrageenan challenge measured after 4 hrs using Neubauer chamber by optical microscopic analysis. Format: functional. The gist of the method:
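Male C57BL/6 SPF mice (20–22 g) pretreated sc (vehicle 1% DMSO in PBS), 30 min before ip carrageenan 500 µg/cavity. Peritoneal neutrophils determined 4 h later. Differential count of 100 cells by optical microscopy (100×). Expressed as neutrophils per cavity.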

For data set [17], the system named is Mus musculus. As to the kind of experiment: Antiinflammatory activity in specific pathogen-free C57BL/6 mouse assessed as reduction of mBSA-induced TNF-alpha release in joint cavity at 100 ug/kg, administered post 21 days of immunization subcutaneously for 30 mins prior mBSA challenge measured after 1.5 hrs by ELISA. Type of data set: functional. A digest of the protocol: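 Immunized mice (mBSA/Freund's adjuvant, boosts days 7 and 14) treated sc 30 min before day-21 ia mBSA 30 µg/joint. TNF-α in the joint measured by ELISA 1.5 h after challenge.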

The test system of data set [18] is RAW264.7. As to the kind of experiment: Inhibition of NFkappaB activation (unknown origin) expressed in mouse RAW264.7 cells at 0.6 to 6 uM pretreated for 30 mins followed by peptidoglycan challenge measured after 4 hrs by luciferase reporter gene assay. Type of data set: cell-based. The conditions noted are these: Homo sapiens. A digest of the protocol: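 RAW 264.7 cells stably carrying an NF-κB-driven luciferase reporter, plated at 3×10^5/well overnight. Pretreated with 0.6–6 µM 30 min before PG 5 µg/mL. Lysed in Tris-NaCl-Tween buffer at 4 h, luciferin reagent added and luminescence read. n = 3–5.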

Data set [19] relates to Mus musculus. As to the kind of experiment: Anti-inflammatory activity in specific pathogen-free C57BL/6 mouse assessed as reduction in carrageenan-induced TNF-alpha release in peritoneal cavity at 300 ug/kg administered subcutaneously for 30 mins prior to carrageenan challenge measured after 1.5 hrs by ELISA. Format: functional. A digest of the protocol:
as §2

Mitogen-activated protein kinase 1 and 3 (ERK2 and ERK1) (Mus musculus), sequence (P63085 whole entry, looked up): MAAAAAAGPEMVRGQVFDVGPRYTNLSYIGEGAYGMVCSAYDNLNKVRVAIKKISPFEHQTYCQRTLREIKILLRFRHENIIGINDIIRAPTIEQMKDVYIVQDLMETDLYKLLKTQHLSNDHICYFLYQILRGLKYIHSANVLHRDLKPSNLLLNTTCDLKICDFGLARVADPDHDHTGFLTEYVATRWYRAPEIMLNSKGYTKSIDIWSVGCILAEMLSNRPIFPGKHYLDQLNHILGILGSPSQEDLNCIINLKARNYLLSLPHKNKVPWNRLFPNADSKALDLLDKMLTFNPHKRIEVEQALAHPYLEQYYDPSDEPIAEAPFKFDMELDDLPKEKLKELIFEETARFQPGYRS
Mitogen-activated protein kinase 1 and 3 (ERK2 and ERK1) (Mus musculus), sequence (Q63844 whole entry, looked up): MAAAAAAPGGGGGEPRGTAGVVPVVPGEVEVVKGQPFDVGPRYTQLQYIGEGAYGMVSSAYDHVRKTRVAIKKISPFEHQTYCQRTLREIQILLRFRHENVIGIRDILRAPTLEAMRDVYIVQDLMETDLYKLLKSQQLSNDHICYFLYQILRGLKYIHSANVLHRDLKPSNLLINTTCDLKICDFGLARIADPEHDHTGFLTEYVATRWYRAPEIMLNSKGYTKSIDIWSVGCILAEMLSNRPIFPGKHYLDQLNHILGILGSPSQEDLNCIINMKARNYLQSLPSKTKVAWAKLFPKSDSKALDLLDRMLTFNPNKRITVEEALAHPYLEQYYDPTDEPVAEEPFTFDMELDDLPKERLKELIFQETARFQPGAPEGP
Transcription factor Jun (Mus musculus), sequence (P05627 whole entry): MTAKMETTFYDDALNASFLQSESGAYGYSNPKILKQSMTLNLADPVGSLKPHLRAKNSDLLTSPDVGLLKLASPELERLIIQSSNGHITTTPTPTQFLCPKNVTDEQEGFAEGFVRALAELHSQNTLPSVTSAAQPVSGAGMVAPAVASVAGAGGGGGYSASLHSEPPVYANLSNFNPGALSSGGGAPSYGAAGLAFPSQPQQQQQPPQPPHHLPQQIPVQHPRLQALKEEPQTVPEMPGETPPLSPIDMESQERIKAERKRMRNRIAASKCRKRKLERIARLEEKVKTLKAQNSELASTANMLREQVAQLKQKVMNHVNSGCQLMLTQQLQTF

For the compound `CC(C)=CCc1c(O)c(C(=O)CC(C)COC(=O)/C=C/c2ccccc2)c(O)c2c(-c3ccccc3)cc(=O)oc12` (centres undefined), the inhibition entry (in the data set with RAW264.7 [1]; in the data set with RAW264.7 [3]; in the data set on RAW264.7 [4]; with Mus musculus [5]; with RAW264.7 [6]; in [7]) was “Active” throughout. Further, the inhibition entry (with RAW264.7 [9]; in the data set with Mus musculus [10]; in the data set with Mus musculus [11]; in [12]; in data set [15]; with Mus musculus [16]) was “Active” in each case. In the data set on RAW264.7 [18], the inhibition entry was “Active”. For the same compound, the result in the data set on Mus musculus [2], in the data set with Mus musculus [13], in the data set on Mus musculus [17] and in the data set on Mus musculus [19] was Active. Further, the Activity result in the data set filed under Mus musculus [8] and in the data set listed under Mus musculus [14] was “Non-Toxic” in each case.
